Results reported in ChEMBL document CHEMBL3525906, “A comprehensive assessment of repaglinide metabolic pathways: impact of choice of in vitro system and relative enzyme contribution to in vitro clearance” (Drug Metab Dispos, 2012).

What was measured:
[1] = Retention time of the compound by LC-MS/MS method; type: physicochemical
Cytochrome P450 2C8 = target: T1, Cytochrome P450 2C8 (Homo sapiens, UniProt P10632); assay: Drug metabolism assessed as human recombinant CYP2C8-mediated metabolite formation at 0.5 to 150 uM by LC-MS/MS method; type: ADME; conditions: recombinant enzyme
T1 sequence (P10632 whole entry): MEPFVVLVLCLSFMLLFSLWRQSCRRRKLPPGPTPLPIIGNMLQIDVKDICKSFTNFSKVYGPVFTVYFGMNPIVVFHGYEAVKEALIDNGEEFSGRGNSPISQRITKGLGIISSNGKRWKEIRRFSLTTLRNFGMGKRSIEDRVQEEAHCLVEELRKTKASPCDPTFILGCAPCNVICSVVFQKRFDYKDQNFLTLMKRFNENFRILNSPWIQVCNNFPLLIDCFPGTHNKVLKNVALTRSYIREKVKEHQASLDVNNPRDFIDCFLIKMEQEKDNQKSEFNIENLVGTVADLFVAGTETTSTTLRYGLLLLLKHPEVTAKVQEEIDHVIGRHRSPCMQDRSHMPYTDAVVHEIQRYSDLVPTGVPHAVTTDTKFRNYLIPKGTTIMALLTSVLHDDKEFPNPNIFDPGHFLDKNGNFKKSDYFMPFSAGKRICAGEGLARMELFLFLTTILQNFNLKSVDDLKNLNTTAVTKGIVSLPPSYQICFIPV
Summary of the method: (§1)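 Recombinant P450 (CYP2C8 50, CYP3A4 30, CYP3A5 100; units not given) incubated 10 min at 37°C with repaglinide (8 concentrations, 0.5–150 μM) in 0.1 M phosphate pH 7.4, 10 mM MgCl2, NADPH-regenerating system (1 mM NADP+, isocitrate/isocitrate dehydrogenase). Quenched with ice-cold methanol plus indomethacin internal standard. M1, M2, M4 quantified by LC-MS/MS against authentic standards. Michaelis-Menten fit; mean ± SD, n=3.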

Cytochrome P450 3A5 = Cytochrome P450 3A5 (Homo sapiens, UniProt P20815); assay: Drug metabolism assessed as human recombinant CYP3A5-mediated metabolite formation at 0.5 to 150 uM by LC-MS/MS method; type: ADME; conditions: recombinant enzyme; summary of the method: as §1
[2] = Unbound intrinsic clearance in human hepatic S9 fraction assessed as 10 uM disulfiram-mediated inhibition of 2-despiperidyl-2-(5-carboxypentylamine) repaglinide formation at 0.5 to 150 uM by LC-MS/MS method; type: tissue-based, Liver; conditions: s9, 150 µM
Cytochrome P450 3A4 = Cytochrome P450 3A4 (Homo sapiens, UniProt P08684); assay: Drug metabolism assessed as human recombinant CYP3A4-mediated metabolite formation at 0.5 to 150 uM by LC-MS/MS method; type: ADME; conditions: recombinant enzyme; summary of the method: as §1
[3] = Unbound intrinsic clearance in human hepatic S9 fraction assessed as IC50 for disulfiram-mediated inhibition of 2-despiperidyl-2-(5-carboxypentylamine) repaglinide formation at 10, 25 and 50 uM by LC-MS/MS method
[4] = Ratio of human recombinant CYP3A4-mediated unbound intrinsic clearance to human recombinant CYP3A5-mediated unbound intrinsic clearance; type: ADME; conditions: recombinant enzyme
[5] = Ratio of human recombinant CYP3A4-mediated unbound intrinsic clearance to human recombinant CYP2C8-mediated unbound intrinsic clearance; type: ADME; conditions: recombinant enzyme
Homo sapiens [6] = species on record: Homo sapiens; assay: Unbound intrinsic clearance in human hepatic S9 fraction assessed as gemfibrozil glucuronide-mediated inhibition of 2-despiperidyl-2-amino repaglinide intrinsic clearance at 0.5 to 150 uM by LC-MS/MS method
[7] = Ratio of human recombinant CYP2C8-mediated unbound intrinsic clearance to human recombinant CYP3A5-mediated unbound intrinsic clearance; type: ADME; conditions: recombinant enzyme
[8] = Ratio of human recombinant CYP2C8-mediated unbound intrinsic clearance to human recombinant CYP3A4-mediated unbound intrinsic clearance; type: ADME; conditions: recombinant enzyme
Homo sapiens [9] = species on record: Homo sapiens; assay: Unbound intrinsic clearance in human hepatic S9 fraction assessed as ketoconazole-mediated inhibition of 3'-hydroxy repaglinide intrinsic clearance at 0.5 to 150 uM by LC-MS/MS method
[10] = substrate: CCOc1cc(CC(=O)N[C@@H](CC(C)C)c2ccccc2N2CCCCC2)ccc1C(=O)O; assay: Activity of human recombinant CYP3A5 expressed in insect cells assessed as enzyme-mediated 3'-hydroxy repaglinide formation per picomole of protein at 0.5 to 150 uM by LC-MS/MS method; type: ADME; summary of the method: as §1
[11] = substrate: CCOc1cc(CC(=O)N[C@@H](CC(C)C)c2ccccc2N2CCCCC2)ccc1C(=O)O; assay: Activity of human recombinant CYP3A5 expressed in insect cells assessed as enzyme-mediated 2-despiperidyl-2-amino repaglinide formation per picomole of protein at 0.5 to 150 uM by LC-MS/MS method; type: ADME; summary of the method: as §1
[12] = substrate: CCOc1cc(CC(=O)N[C@@H](CC(C)C)c2ccccc2N2CCCCC2)ccc1C(=O)O; assay: Activity of human recombinant CYP3A5 expressed in insect cells assessed as enzyme-mediated 2-despiperidyl-2-amino repaglinide formation by LC-MS/MS method; type: ADME; summary of the method: as §1
[13] = substrate: CCOc1cc(CC(=O)N[C@@H](CC(C)C)c2ccccc2N2CCCCC2)ccc1C(=O)O; assay: Activity of human recombinant CYP2C8 expressed in insect cells assessed as enzyme-mediated 3'-hydroxy repaglinide formation per picomole of protein at 0.5 to 150 uM by LC-MS/MS method; type: ADME; summary of the method: as §1
[14] = substrate: CCOc1cc(CC(=O)N[C@@H](CC(C)C)c2ccccc2N2CCCCC2)ccc1C(=O)O; assay: Activity of human recombinant CYP2C8 expressed in insect cells assessed as enzyme-mediated 3'-hydroxy repaglinide formation by LC-MS/MS method; type: ADME; summary of the method: as §1
[15] = substrate: CCOc1cc(CC(=O)N[C@@H](CC(C)C)c2ccccc2N2CCCCC2)ccc1C(=O)O; assay: Activity of human recombinant CYP2C8 expressed in insect cells assessed as enzyme-mediated 2-despiperidyl-2-amino repaglinide formation per picomole of protein at 0.5 to 150 uM by LC-MS/MS method; type: ADME; summary of the method: as §1
[16] = substrate: CCOc1cc(CC(=O)N[C@@H](CC(C)C)c2ccccc2N2CCCCC2)ccc1C(=O)O; assay: Activity of human recombinant CYP2C8 expressed in insect cells assessed as enzyme-mediated 2-despiperidyl-2-amino repaglinide formation by LC-MS/MS method; type: ADME; summary of the method: as §1

Chain of Cytochrome P450 3A4 (P08684 whole entry): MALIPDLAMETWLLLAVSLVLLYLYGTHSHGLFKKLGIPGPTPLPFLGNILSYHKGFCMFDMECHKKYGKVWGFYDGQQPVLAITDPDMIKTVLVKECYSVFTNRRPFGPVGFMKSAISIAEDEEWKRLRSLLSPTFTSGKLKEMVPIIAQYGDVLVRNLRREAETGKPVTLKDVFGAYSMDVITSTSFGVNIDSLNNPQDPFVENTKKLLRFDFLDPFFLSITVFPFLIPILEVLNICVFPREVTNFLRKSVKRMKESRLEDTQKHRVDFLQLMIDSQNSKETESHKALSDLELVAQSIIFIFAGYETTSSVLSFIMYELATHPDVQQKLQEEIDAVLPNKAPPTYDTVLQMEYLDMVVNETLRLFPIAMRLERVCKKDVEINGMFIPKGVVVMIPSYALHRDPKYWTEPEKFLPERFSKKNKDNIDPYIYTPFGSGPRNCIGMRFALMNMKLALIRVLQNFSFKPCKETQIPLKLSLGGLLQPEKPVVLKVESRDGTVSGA

Molecule: CCOc1cc(CC(=O)N[C@@H](CC(C)C)c2ccccc2NCCCCC(=O)O)ccc1C(=O)O
- Retention_time [1]: 2.8 min
- Drug metabolism (Cytochrome P450 2C8): < 1 nM
- Drug metabolism (Cytochrome P450 3A5): < 1 nM
- inhibition (INH) [2]: 89%
- Drug metabolism (Cytochrome P450 3A4): < 1 nM
- IC50 [3]: 1200 nM

Molecule: CCOc1cc(CC(=O)N[C@@H](CC(C)C)c2ccccc2N)ccc1C(=O)O
- Retention_time [1]: 2.7 min
- Ratio [4]: 85
- Ratio [5]: 32
- inhibition (INH) (Homo sapiens [6]): < 30%

Molecule: CCOc1cc(CC(=O)N[C@@H](CC(C)C)c2ccccc2N2CCCC(O)C2)ccc1C(=O)O (stereo partly drawn)
- Retention_time [1]: 2.9 min
- Ratio [7]: 360
- Ratio [8]: 35
- inhibition (INH) (Homo sapiens [9]): < 30%

Molecule: CCOc1cc(CC(=O)N[C@@H](CC(C)C)c2ccccc2N2CCCCC2)ccc1C(=O)O[C@@H]1O[C@H](C(=O)O)[C@@H](O)[C@H](O)[C@H]1O
- Retention_time [1]: 3.4 min

Molecule: COc1ccc2c(c1)c(CC(=O)O)c(C)n2C(=O)c1ccc(Cl)cc1 [INDOMETHACIN]
- Retention_time [1]: 3 min

B1: Cytochrome P450 3A5 (Homo sapiens) (protein)
chain: MDLIPNLAVETWLLLAVSLVLLYLYGTRTHGLFKRLGIPGPTPLPLLGNVLSYRQGLWKFDTECYKKYGKMWGTYEGQLPVLAITDPDVIRTVLVKECYSVFTNRRSLGPVGFMKSAISLAEDEEWKRIRSLLSPTFTSGKLKEMFPIIAQYGDVLVRNLRREAEKGKPVTLKDIFGAYSMDVITGTSFGVNIDSLNNPQDPFVESTKKFLKFGFLDPLFLSIILFPFLTPVFEALNVSLFPKDTINFLSKSVNRMKKSRLNDKQKHRLDFLQLMIDSQNSKETESHKALSDLELAAQSIIFIFAGYETTSSVLSFTLYELATHPDVQQKLQKEIDAVLPNKAPPTYDAVVQMEYLDMVVNETLRLFPVAIRLERTCKKDVEINGVFIPKGSMVVIPTYALHHDPKYWTEPEEFRPERFSKKKDSIDPYIYTPFGTGPRNCIGMRFALMNMKLALIRVLQNFSFKPCKETQIPLKLDTQGLLQPEKPIVLKVDSRDGTLSGE
- kcat [10]: 0.000833 s⁻¹
- kcat [11]: 0.00133 s⁻¹
- Km [12]: 66 µM

B2: Cytochrome P450 2C8 (Homo sapiens) (protein)
chain: MEPFVVLVLCLSFMLLFSLWRQSCRRRKLPPGPTPLPIIGNMLQIDVKDICKSFTNFSKVYGPVFTVYFGMNPIVVFHGYEAVKEALIDNGEEFSGRGNSPISQRITKGLGIISSNGKRWKEIRRFSLTTLRNFGMGKRSIEDRVQEEAHCLVEELRKTKASPCDPTFILGCAPCNVICSVVFQKRFDYKDQNFLTLMKRFNENFRILNSPWIQVCNNFPLLIDCFPGTHNKVLKNVALTRSYIREKVKEHQASLDVNNPRDFIDCFLIKMEQEKDNQKSEFNIENLVGTVADLFVAGTETTSTTLRYGLLLLLKHPEVTAKVQEEIDHVIGRHRSPCMQDRSHMPYTDAVVHEIQRYSDLVPTGVPHAVTTDTKFRNYLIPKGTTIMALLTSVLHDDKEFPNPNIFDPGHFLDKNGNFKKSDYFMPFSAGKRICAGEGLARMELFLFLTTILQNFNLKSVDDLKNLNTTAVTKGIVSLPPSYQICFIPV
- kcat [13]: 0.00583 s⁻¹
- Km [14]: 5.7 µM
- kcat [15]: 0.00133 s⁻¹
- Km [16]: 25 µM
